Data from ChEMBL document CHEMBL3352034, “Therapeutic potential of targeting the oncogenic SHP2 phosphatase” (J Med Chem, 2014).
Values belong to the compound of their own block, whether it stands above or below them. Activity calls are given as the source filed them. The rule behind the calls is not given here.

Legend:
[1] = species: Mus musculus; experiment: Anticancer activity against mouse 32D cells bearing wild-type KIT assessed as ligand dependent growth inhibition at 1 to 5 uM measured after 6 hrs; type: functional, cell-based
Outline: (§1)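 32D myeloid cells retrovirally transduced with WT KIT or KITD814V and sorted on EGFP. Starved 6–8 h in IMDM/0.2% BSA without serum or growth factors. Plated at 5×10^4 cells in triplicate in IMDM/10% FBS, with 10 ng/mL IL-3 for WT KIT and no growth factors for KITD814V, ± inhibitor. Cultured 48 h, pulsed 6 h with 1.0 μCi [3H]thymidine, CPM counted. Four independent experiments.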

[2] = species: Mus musculus; experiment: Anticancer activity against mouse 32D cells bearing KITD814V mutant assessed as ligand dependent growth inhibition at 5 uM measured after 6 hrs; type: functional, cell-based; conditions: in the assay text read “ligand independent” for “ligand dependent”; outline: as §1
[3] = molecular target: T1, Tyrosine-protein phosphatase non-receptor type 11 (Homo sapiens) (UniProt Q06124); experiment: Inhibition of SHP2 in human NCI-H1975 cells assessed as reduction in EGF-induced Erk1/2 phosphorylation at 2 uM after 60 mins by immunoblot analysis; type: cell-based
T1 sequence (whole entry): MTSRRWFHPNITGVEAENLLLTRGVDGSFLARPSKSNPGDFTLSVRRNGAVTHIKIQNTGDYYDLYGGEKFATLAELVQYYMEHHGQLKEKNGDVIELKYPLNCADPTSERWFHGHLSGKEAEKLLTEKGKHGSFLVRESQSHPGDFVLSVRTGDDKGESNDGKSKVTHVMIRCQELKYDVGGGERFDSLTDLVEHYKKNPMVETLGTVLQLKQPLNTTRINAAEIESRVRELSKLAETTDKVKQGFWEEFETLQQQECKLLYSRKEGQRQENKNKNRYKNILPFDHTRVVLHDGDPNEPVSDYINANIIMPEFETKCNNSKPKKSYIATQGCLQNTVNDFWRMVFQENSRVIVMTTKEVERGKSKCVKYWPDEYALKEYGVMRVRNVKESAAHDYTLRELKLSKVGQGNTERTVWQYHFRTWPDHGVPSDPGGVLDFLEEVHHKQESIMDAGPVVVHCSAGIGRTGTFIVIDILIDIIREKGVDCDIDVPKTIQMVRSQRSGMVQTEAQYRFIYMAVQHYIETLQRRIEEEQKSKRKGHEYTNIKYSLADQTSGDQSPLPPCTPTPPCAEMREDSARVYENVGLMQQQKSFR
Outline: (§2)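 H1975 cells serum-starved overnight, treated with vehicle or compound for 3 h, then left unstimulated or stimulated with 5 ng/mL EGF for 60 min. Lysates resolved by SDS-PAGE and immunoblotted for paxillin pY118 and phospho-Erk1/2.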

[4] = molecular target: T1, Tyrosine-protein phosphatase non-receptor type 11 (Homo sapiens); experiment: Inhibition of SHP2 dephosphorylation activity in human NCI-H1975 cells assessed as increase in paxillin (pY118) phosphorylation at 2 uM after 60 mins by immunoblot analysis; type: cell-based; set-up: Activity: scale not given: the % may be the effect or the level left; outline: as §2
[5] = molecular target: Receptor-type tyrosine-protein phosphatase epsilon (Homo sapiens, UniProt P23469); experiment: Inhibition of PTPepsilon (unknown origin)
[6] = molecular target: Receptor-type tyrosine-protein phosphatase alpha (Homo sapiens, UniProt P18433); experiment: Inhibition of PTPalpha (unknown origin)
[7] = system: NCI-H1975; experiment: Anticancer activity against human NCI-H1975 cells after 2 days by MTT assay; type: functional, cell-based
Outline: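 H1975 NSCLC cells in RPMI-1640 with 10% FBS at 37 °C, 5% CO2. 3×10^3 cells/well, treated 2 days in RPMI-1640 with 0.5% FBS. MTT at 50 μg/mL for 3–4 h, formazan dissolved in DMSO, OD read at 540 nm. Media-only wells used for background. IC50 from dose–response.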

[8] = molecular target: T1, Tyrosine-protein phosphatase non-receptor type 11 (Homo sapiens); experiment: Inhibition of SHP2 in human NCI-H1975 cells assessed as reduction in EGF-induced Erk1/2 phosphorylation after 60 mins by immunoblot analysis; type: cell-based; outline: as §2
[9] = molecular target: T1, Tyrosine-protein phosphatase non-receptor type 11 (Homo sapiens); experiment: Inhibition of SHP2 dephosphorylation activity in human NCI-H1975 cells assessed as increase in paxillin (pY118) phosphorylation after 60 mins by immunoblot analysis; type: cell-based; outline: as §2
[10] = molecular target: T1, Tyrosine-protein phosphatase non-receptor type 11 (Homo sapiens); experiment: Inhibition of SHP2 in human NCI-H1975 cells assessed as reduction in EGF-induced Erk1/2 phosphorylation after 60 mins by immunoblot analysis in presence of SHP2 siRNA; type: cell-based
Outline: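 H1975 cells transfected with SHP2 or scrambled siRNA using Lipofectamine 2000 for 6 h, then recovered in RPMI1640 with 10% FBS. Serum-starved overnight, treated with compound for 3 h, stimulated with 5 ng/mL EGF for 60 min. Phospho-Erk1/2 measured by immunoblot.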

[11] = system: NCI-H1975; experiment: Effect on PMA-induced Erk1/2 phosphorylation in human NCI-H1975 cells at 0.5 to 2 uM after 30 mins by immunoblot analysis; type: functional, cell-based
[12] = system: SK-BR-3; experiment: Anticancer activity against human SKBR3 cells assessed as growth inhibition at 3 uM measured within 24 hrs by matrigel assay; type: functional, cell-based
Outline: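 About 300000 SKBR3 cells seeded into 150 μL growth factor reduced Matrigel. Three dishes per condition received medium containing DMSO vehicle or compound. Colonies imaged every 24 h under a stereo microscope. Cross-sectional area of individual colonies measured from the images.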

[13] = molecular target: T1, Tyrosine-protein phosphatase non-receptor type 11 (Homo sapiens); experiment: Inhibition of SHP2 in human SKBR3 cells assessed as inhibition of total Erk1/2 phosphorylation level at 1 to 10 uM measured after 4 days by matrigel assay; type: cell-based; conditions: SK-BR-3
Outline: (§3)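 SKBR3 cells grown in Matrigel with vehicle or compound (1 to 10 μM), three dishes per condition. After 4 days cells recovered from Matrigel and lysed in PLC buffer with protease inhibitors. Total and phospho Erk1/2 and Akt detected by SDS-PAGE immunoblot.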

[14] = molecular target: T1, Tyrosine-protein phosphatase non-receptor type 11 (Homo sapiens); experiment: Inhibition of SHP2 in human SKBR3 cells assessed as inhibition of total Akt phosphorylation level at 1 to 10 uM measured after 4 days by matrigel assay; type: cell-based; conditions: SK-BR-3; outline: as §3
[15] = species: Mus musculus; experiment: Anticancer activity against mouse 32D cells bearing KITD814V mutant assessed as ligand dependent growth inhibition at 1 uM measured after 6 hrs; type: functional, cell-based; conditions: in the assay text read “ligand independent” for “ligand dependent”; outline: as §1
[16] = system: Bone marrow cell; experiment: Reduction in growth of C57BL/6 mouse Bone marrow cell bearing KITD814V mutant at 1 uM after 6 hrs; type: functional, cell-based
[17] = system: Bone marrow cell; experiment: Reduction in growth of C57BL/6 mouse Bone marrow cell bearing KITD814V mutant at 5 uM after 6 hrs; type: functional, cell-based
[18] = molecular target: Mast/stem cell growth factor receptor Kit (Homo sapiens) (UniProt P10721); experiment: Effect on wild type KIT (unknown origin) expressed in serum starved mouse 32D cells assessed as effect on Erk1/2 activation at 1 to 5 uM measured after 2 hrs by immunoblot analysis; type: cell-based
Outline: (§4)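 Sorted 32D cells expressing WT KIT or KITD814V, starved of serum and growth factors for 6 h. Treated with compound for 2 h, then lysed in NP-40 buffer with phosphatase and protease inhibitors. Equal protein amounts immunoblotted for phospho and total Akt and Erk1/2, ECL detection. Two independent experiments.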

[19] = molecular target: Mast/stem cell growth factor receptor Kit (Homo sapiens) (UniProt P10721); experiment: Inhibition of KIT D814V mutant (unknown origin) expressed in serum starved mouse 32D cells assessed as inhibition of total Erk1/2 activation at 1 to 5 uM measured after 2 hrs by immunoblot analysis; type: cell-based; outline: as §4
[20] = molecular target: Mast/stem cell growth factor receptor Kit (Homo sapiens) (UniProt P10721); experiment: Effect on wild type KIT (unknown origin) expressed in serum starved mouse 32D cells assessed as effect on Akt activation at 1 to 5 uM measured after 2 hrs by immunoblot analysis; type: cell-based; outline: as §4
[21] = molecular target: Mast/stem cell growth factor receptor Kit (Homo sapiens) (UniProt P10721); experiment: Inhibition of KIT D814V mutant (unknown origin) expressed in serum starved mouse 32D cells assessed as inhibition of Akt activation at 1 to 5 uM measured after 2 hrs by immunoblot analysis; type: cell-based; outline: as §4
[22] = molecular target: T2, Tyrosine-protein phosphatase non-receptor type 11 (Homo sapiens, UniProt Q06124); experiment: Inhibition of SHP2 (unknown origin) using p-nitrophenyl phosphate substrate by microplate spectrophotometry
T2 sequence (Q06124 whole entry): T1 sequence (whole entry)

Chain of Mast/stem cell growth factor receptor Kit (Homo sapiens) (P10721 whole entry): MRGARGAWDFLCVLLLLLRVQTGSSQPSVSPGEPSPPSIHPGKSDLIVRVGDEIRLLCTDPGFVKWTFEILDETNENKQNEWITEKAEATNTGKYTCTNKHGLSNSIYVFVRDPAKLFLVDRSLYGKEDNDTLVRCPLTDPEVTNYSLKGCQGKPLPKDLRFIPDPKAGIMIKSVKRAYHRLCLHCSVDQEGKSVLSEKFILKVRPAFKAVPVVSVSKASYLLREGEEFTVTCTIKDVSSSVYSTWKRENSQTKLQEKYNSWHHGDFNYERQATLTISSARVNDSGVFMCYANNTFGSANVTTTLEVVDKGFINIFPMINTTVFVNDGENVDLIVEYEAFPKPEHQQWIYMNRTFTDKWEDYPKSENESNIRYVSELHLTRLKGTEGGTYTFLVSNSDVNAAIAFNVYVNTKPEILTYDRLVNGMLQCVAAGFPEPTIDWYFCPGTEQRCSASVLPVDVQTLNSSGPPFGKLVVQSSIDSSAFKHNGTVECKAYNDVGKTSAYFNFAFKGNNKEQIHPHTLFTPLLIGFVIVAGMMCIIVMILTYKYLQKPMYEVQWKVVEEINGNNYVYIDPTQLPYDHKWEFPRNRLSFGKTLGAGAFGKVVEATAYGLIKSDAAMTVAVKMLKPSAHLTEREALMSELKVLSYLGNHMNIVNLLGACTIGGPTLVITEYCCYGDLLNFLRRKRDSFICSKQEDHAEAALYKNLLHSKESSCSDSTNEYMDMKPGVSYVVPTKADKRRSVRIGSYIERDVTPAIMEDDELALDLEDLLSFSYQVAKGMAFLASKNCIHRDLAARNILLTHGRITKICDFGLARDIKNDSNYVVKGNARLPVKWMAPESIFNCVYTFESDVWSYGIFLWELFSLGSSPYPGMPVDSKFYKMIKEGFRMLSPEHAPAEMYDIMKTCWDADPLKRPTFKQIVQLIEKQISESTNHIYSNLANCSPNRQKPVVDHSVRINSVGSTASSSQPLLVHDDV
Chain of Receptor-type tyrosine-protein phosphatase alpha (P18433 whole entry): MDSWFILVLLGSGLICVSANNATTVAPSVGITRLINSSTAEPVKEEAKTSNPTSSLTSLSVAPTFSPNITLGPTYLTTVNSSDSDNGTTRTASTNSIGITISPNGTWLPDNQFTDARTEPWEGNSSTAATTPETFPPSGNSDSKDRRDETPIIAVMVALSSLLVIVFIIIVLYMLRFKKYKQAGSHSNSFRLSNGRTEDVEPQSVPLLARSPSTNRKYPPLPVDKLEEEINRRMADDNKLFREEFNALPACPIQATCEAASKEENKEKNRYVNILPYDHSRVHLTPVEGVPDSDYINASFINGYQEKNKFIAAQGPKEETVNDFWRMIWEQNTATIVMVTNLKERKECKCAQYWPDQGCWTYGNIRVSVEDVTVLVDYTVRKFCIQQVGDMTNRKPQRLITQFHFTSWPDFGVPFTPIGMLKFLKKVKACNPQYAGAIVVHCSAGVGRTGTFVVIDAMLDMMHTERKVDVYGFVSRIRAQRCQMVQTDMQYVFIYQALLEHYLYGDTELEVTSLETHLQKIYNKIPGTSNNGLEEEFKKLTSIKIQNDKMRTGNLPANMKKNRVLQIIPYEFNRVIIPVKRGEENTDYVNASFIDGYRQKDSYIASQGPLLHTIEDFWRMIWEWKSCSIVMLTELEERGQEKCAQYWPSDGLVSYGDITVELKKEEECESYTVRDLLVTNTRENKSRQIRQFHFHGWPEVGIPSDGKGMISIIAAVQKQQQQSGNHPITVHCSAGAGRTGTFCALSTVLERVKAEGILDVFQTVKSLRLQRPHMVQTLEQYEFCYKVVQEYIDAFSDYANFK
Chain of Receptor-type tyrosine-protein phosphatase epsilon (P23469 whole entry): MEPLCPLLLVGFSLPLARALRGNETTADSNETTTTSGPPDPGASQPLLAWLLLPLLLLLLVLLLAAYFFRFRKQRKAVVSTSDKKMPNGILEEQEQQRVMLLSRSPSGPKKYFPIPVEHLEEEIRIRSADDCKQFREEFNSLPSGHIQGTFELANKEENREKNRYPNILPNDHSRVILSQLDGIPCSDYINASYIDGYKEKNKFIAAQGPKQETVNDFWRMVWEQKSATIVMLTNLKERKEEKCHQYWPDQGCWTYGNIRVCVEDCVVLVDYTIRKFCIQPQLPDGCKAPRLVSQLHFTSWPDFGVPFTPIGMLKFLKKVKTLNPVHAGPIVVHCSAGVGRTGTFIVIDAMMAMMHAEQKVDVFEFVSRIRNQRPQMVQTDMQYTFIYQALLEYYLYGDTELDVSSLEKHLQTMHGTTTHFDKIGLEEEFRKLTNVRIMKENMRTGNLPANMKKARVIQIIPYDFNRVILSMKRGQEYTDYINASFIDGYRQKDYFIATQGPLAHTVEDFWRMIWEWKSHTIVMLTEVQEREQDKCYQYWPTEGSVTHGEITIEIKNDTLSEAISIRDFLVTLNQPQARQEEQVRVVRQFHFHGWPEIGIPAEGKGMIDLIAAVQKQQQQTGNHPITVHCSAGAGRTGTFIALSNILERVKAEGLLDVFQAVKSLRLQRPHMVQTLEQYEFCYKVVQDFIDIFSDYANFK

SMILES: Cn1c(-c2ccccc2)c(-c2cn(CCC(=O)Nc3ccc(-c4ccccc4)cc3)nn2)c2cc(C(=O)O)c(O)cc21
inhibition [1]: inactive
inhibition [2]: Active

inhibition [3]: inactive
inhibition [4]: inactive
SMILES: Cn1c(-c2cccc(NC(=O)C(=O)O)c2)c(I)c2cc(C(=O)O)c(O)cc21

IC50 [5]: > 20 µM
IC50 [6]: > 100 µM
IC50 ([7]; NCI-H1975, 48 h): 0.17 µM
inhibition [8]: Dose-dependent effect
inhibition [9]: Dose-dependent effect
inhibition [3]: 40%
Activity [4]: 30%
inhibition [10]: inactive
inhibition [13]: Active
inhibition [14]: Active
inhibition [18]: inactive
inhibition [19]: Dose-dependent effect
inhibition [20]: inactive
inhibition [21]: Dose-dependent effect
SMILES: Cn1c(-c2cccc(NC(=O)C(=O)Nc3ccc(-c4ccsc4)cc3)c2)c(I)c2cc(C(=O)O)c(O)cc21
inhibition [7]: Dose-dependent effect
Activity [11]: inactive
inhibition [12]: Active
inhibition [1]: inactive
inhibition [2]: Active
inhibition [15]: Active
inhibition [16]: Active
inhibition [17]: Active

IC50 [22]: > 20 µM
SMILES: CCCN(CC1CC1)C(=O)CCC(=O)Nc1cccc(-c2c(I)c3cc(C(=O)O)c(O)cc3n2C)c1
